Results on seven compounds are retold here after article PMC12808237 (Nature Communications, 2025).

Assay [1] addresses T1, MITF(217-296) (Homo sapiens, UniProt O75030).
T1 sequence (O75030 217-296 isoform O75030-9): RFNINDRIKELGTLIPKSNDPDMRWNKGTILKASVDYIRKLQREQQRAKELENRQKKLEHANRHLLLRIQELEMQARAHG
Description: Protein-observed NMR titration. It counts as binding.

The next assay deals with melanoma cell lines. The following applies: cited from earlier work.
Assay [2] has as its system MITF-dependent target genes. Conditions: cited from earlier work.
Assay [3] deals with T2, MITF(180-296) (Homo sapiens, UniProt O75030).
T2 sequence (O75030 300-403 limits assumed): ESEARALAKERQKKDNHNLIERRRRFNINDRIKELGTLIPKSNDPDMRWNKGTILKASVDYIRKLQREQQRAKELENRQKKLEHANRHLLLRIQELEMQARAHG
Description: Isothermal titration calorimetry. The class given is binding. Conditions: 25 °C, n = 2, mean ± SD. The gist of the method:
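Run at 25 °C in high-feedback mode. Buffer: 25 mM Tris-HCl pH 7.5, 150 mM NaCl, 10 mM L-arginine, 3 mM EDTA, 0.5 mM TCEP. Cell held 12 µM purified dimeric wild-type avi-tagged MITF(180-296), dialysed twice at 4 °C, with 2% DMSO. Syringe held 182–220 µM test compound diluted from DMSO. Duplicates were fitted with automatic baseline/integration; reported as mean ± SD.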
In general terms: Isothermal titration calorimetry measures the heat released or taken up as one component is titrated into another.

In assay [4] the target is T2, MITF(180-296). Description: Nano differential scanning fluorimetry. It counts as binding. Conditions: nanoDSF, compound at 50 μM. An outline of the steps: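 Wild-type MITF(180-296) was spun 16,000 × g, 10 min, 4 °C, then used at 0.3 mg mL-1 final in 50 mM HEPES pH 8, 300 mM NaCl, 5% glycerol, 1 mM TCEP. Test compound 50 μM final, 3% DMSO; DMSO for apo. Shaken 30 min at RT and re-spun. Heated 20–95 °C at 0.5 °C min-1; 280 nm excitation, 330/350 nm emission. Duplicates.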
A general note: Differential scanning fluorimetry follows unfolding on heating by fluorescence.

For the next assay, the system named is MITF(180-296) Q261A. The experiment in a line: ITC with MITF variant Q261A. Conditions: 25 °C. It counts as binding, human.
The target of assay [5] is T3, MITF(180-296) (Homo sapiens, UniProt O75030).
T3 sequence (O75030 287-403): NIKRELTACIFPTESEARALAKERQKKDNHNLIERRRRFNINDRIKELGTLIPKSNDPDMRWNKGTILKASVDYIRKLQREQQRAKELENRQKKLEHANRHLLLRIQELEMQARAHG
Description: Surface plasmon resonance. It counts as binding. Conditions: 25 °C. An outline of the steps: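 MITF(180-296), biotinylated via C-terminal Avi-tag, was captured on a streptavidin chip at 6 µg mL-1 to ~3000 RU. Run at 25 °C in 25 mM Tris-HCl pH 7.5, 150 mM NaCl, 0.05% Tween 20, 3 mM EDTA, 0.5 mM TCEP, 10 mM L-arginine, 3% DMSO. Test compound was injected as a 2- or 3-fold series at 60 µL min-1 (60 s association, 150 s dissociation). Double-referenced data were fitted globally to a 1:1 model for kon, koff and KD.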
On the technique in general: Surface plasmon resonance follows binding to a sensor surface in real time, without labels.

The test system of the next assay is MITF(180-296) A264C. Description: ITC with MITF variant A264C. The class given is binding, human. Conditions: 25 °C.
For the next assay, the system named is MITF(180-296) R263A. Description: ITC with MITF variant R263A. It counts as binding, human. The following applies: 25 °C.
Assay [6] concerns the target T1, MITF(217-296). The experiment in a line: 19F NMR reporter assay. It counts as binding.
The next assay addresses MYC/MAX (Homo sapiens, UniProt P01106+P61244). The experiment in a line: NMR chemical shift perturbation. The class given is binding.
The mark [7] stands for this setting: KD (MITF NMR KD), protein-observed NMR titration.
Where [8] appears, read: SPR KD,eq, equilibrium affinity.

Chain of MYC/MAX (P01106 368-449): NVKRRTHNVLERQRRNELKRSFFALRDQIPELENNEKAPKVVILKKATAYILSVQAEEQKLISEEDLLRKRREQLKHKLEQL
Chain of MYC/MAX (P61244 22-102): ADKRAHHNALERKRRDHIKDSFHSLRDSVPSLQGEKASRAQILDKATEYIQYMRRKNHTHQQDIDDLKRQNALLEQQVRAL

What is called Kd is a measure of binding affinity in units of concentration. On to `O=C(O)c1[nH]c2ccc(Cl)cc2c1-c1ccc(F)cc1` [compound 5], for which the Kd at MITF(217-296) [1] (setting [7]) stood at 104 µM.
For `NS(=O)(=O)c1ccc(NC2=CC(=O)c3ccccc3C2=O)cc1` [ML329], in the assay on melanoma cell lines, the “effect on survival of melanoma cell lines” value is on record as “negatively impact survival of melanoma cell lines”. Further, in assay [2], the “effect on MITF-dependent target genes” value is “induce downregulation of a subset of MITF-dependent target genes”.
As to `O=C(O)c1cc2ccc(C#CC3(O)CCCCC3)cc2n1-c1cccc(Cl)c1` [compound 8], the Kd on MITF(180-296) [3] (ITC KD) is 0.47 ± 0.17 µM; on MITF(180-296) [5] (setting [8]) it was 1.9 µM; on MITF(180-296) [5] (kinetic affinity constant (KD,kin), SPR, from kon and koff), 1.8 µM. The “-TΔS” value at MITF(180-296) [3] (ITC) amounted to 2.96 ± 2.08 kcal/mol. Moreover, the ΔG at MITF(180-296) [3] (ITC) was -8.63 ± 0.21 kcal/mol. At MITF(180-296) [3] (ITC), this compound showed a ΔH of -11.8 ± 1.55 kcal/mol. The “thermal stabilization of MITF” value at MITF(180-296) [4] came to 3.4 °C. Besides, the “binding to MITF variant by ITC” value in the assay on MITF(180-296) Q261A, with MITF(180-296) A264C and with MITF(180-296) R263A was “significant disruption of binding interactions” each time.
Compound `O=C(O)c1[nH]c2ccc(Cl)cc2c1-c1ccccc1` [compound 3] came in with a Kd at MITF(217-296) [1] (setting [7]) of 327 µM. The compound further returned a ligand efficiency on MITF(217-296) [6] (from NMR affinities) of 0.25.
One may read the Ki as the equilibrium dissociation constant of an inhibitor or competing ligand from its target. For `O=C(O)c1cc2ccc(C#CC3(O)CCCCC3)cc2n1-c1ccccc1` [compound 6], the “ITC KD” value on MITF(180-296) [3] is listed as “low-μM range”. Moreover, the figures for the Kd at MITF(180-296) [5] (setting [8]) and on MYC/MAX were 8 µM and above 200 µM, respectively. The affinity at MITF(217-296) [6], expressed as Ki, was 2.6 µM. The “improved binding affinity compared to compound 3” value on MITF(217-296) [6] (Ki of 6 versus KD of 3) is reported as above 100 fold.
Regarding `O=C(O)c1cc2cc(F)ccc2n1-c1ccc(F)cc1` [compound 1], at MITF(217-296) [1] (KD, protein-observed NMR titrations), binding was characterised by a dissociation constant (Kd) of 1000 µM.
On to `Cc1cc(C#CC2(O)CCCCC2)cc2c1cc(C(=O)O)n2-c1ccccc1` [compound 7], for which the “ITC KD” value at MITF(180-296) [3] is reported as “low-μM range”. Further, the Kd on MITF(180-296) [5] (setting [8]) was 4 µM; at MYC/MAX it was above 200 µM.
